Compounds with a hit are over-represented: about 1.6% of the library has one in this group of screens.
Cardio protect = cardioprotection against H2O2-induced cell death, primary screen, uHTS, H9c2 cells, ATPLite luminescence; protection from H2O2 cell death, % at 20 µM; actives 0.63% (n = 360,000); AID 588492, 2011; H9c2 cardiomyocytes, H2O2 injury protection, 2 h;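 active means compounds giving at least 50% protection of heart cells from peroxide-induced death in the single-dose screen, raw or plate-pattern-corrected value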;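 further: 0% = DMSO wells with peroxide and 100% = DMSO wells without peroxide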
Neddyl block = inhibitors of cullin neddylation, primary screen, biochemical, TR-FRET, uHTS, NAE and Ubc12. inhibition, % at 25 µM. actives 0.58% (n = 360,000). AID 651699, 2012; in the data active means inhibition above about 36%
ARFGAP1 inh = inhibitors of rat ARFGAP1 GAP activity, primary screen, biochemical, fluorescence polarization, GDP tracer; inhibition, % at 16.5 µM; actives 0.26% (n = 360,000); ADP-ribosylation factor GTPase-activating protein 1 (Rattus norvegicus), Q62848; Arfgap1-stimulated ARF1 GTP hydrolysis, GDP FP detection;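 active means inhibition above a per-plate limit, mean inhibition of low control wells plus 3 SD, cut at about 25% in these data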;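 further: 0% = DMSO wells with enzyme and 100% = wells lacking Arfgap1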
Target sequence (Q62848 1-136 limits assumed): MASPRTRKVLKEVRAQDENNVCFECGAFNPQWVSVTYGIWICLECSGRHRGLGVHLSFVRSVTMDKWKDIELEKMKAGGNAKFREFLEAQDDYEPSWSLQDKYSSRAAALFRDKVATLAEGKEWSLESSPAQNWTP
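Material – truncated rat Arfgap1 GAP domain · Buffer or medium – HEPES-based buffer, pH 7.5 · Reagent – human ARF1(Δ1-17)-GTP substrate · Dosing – 16.5 µM single point, 1.26% DMSO · Schedule – GTP hydrolysis reaction 2 h at 25 °C · Technique – GDP detection by fluorescence polarization · Benchmarks – No-Arfgap1 wells (100%) versus DMSO full-reaction wells (0%) · Repeats – single replicate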
ASAP1 inh = inhibitors of human ASAP1 ArfGAP activity, primary screen, biochemical, fluorescence polarization. Arf-GAP with SH3 domain, ANK repeat and PH domain-containing protein 1 (Homo sapiens), …. AID 624377, 2012. ASAP1-stimulated ARF1 GTP hydrolysis, GDP FP detection. actives 0.19% (n = 360,000). inhibition, % at 16.5 µM; in the data active means inhibition above about 25%;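 further: 0% = vehicle with enzyme and substrate and 100% = no enzyme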
ARFGAP1 inh conf = ARFGAP1 inhibitor hit confirmation, biochemical, fluorescence polarization, triplicate. AID 651608, 2012. actives 30% (n = 890). shares compounds with ARFGAP1 inh. ARFGAP1-stimulated ARF1 GTP hydrolysis, GDP tracer FP. inhibition, % at 16.5 µM;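 active means average inhibition over triplicates above the hit cutoff set in the earlier primary screen, cut at about 25% in these data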;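 further: 0% = Arfgap1 plus ARF1-GTP with DMSO and 100% = wells lacking Arfgap1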
Target sequence (Q62848 whole entry, looked up): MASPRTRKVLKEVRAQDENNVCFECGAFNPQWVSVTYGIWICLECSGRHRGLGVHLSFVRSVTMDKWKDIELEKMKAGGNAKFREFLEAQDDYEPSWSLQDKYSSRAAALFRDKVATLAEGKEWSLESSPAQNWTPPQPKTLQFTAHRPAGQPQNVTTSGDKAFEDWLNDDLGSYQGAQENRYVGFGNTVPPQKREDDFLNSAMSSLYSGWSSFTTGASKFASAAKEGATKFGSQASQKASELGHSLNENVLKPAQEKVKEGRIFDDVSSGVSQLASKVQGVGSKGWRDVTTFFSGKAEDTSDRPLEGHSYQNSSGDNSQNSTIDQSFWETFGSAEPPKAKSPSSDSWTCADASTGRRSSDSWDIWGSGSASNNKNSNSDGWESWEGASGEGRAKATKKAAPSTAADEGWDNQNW
* = called active by the depositor; · = not tested or not shown.

SMILES	Cardio protect	Neddyl block	ARFGAP1 inh	ASAP1 inh	ARFGAP1 inh conf
Cc1cc(N2CCN(C(=O)OC(C)(C)C)C[C@@H]2C)ccc1Br	·	·	-2	12	·
CCN(CC)C(=O)C1=C(C)N(CCC2=CCCCC2)C(=O)C(CC(=O)NCc2ccco2)C1 (stereo not drawn)	-11	4	-5	1	·
Cc1ccc(N=CC2=C(O)CC(C)(C)CC2=O)nc1	4	10	-8	-11	·
COC(=O)[C@]12C[C@H](CC(=O)NCCC(C)C)C(=O)N(CCC3=CCCCC3)C1=C[C@H](COCc1ccccc1)O[C@@H]2C	·	·	-3	-8	·
C=CCN1C(=O)c2n[nH]c(C(C)C)c2C1c1ccccc1 (stereo not drawn)	·	·	3	-7	·
Cc1ccc(NC(=O)c2cccc(S(=O)(=O)NCc3ccccc3)c2)nc1	-2	8	35*	4	-6
O=C(Nc1ccccc1N1CCCCC1)c1ccc(-c2ccc(Cl)cc2)o1	-8	·	27*	7	-9
O=C(C(=O)N1CCN(C(=O)Cc2ccccc2)CC1)c1cccc(C(F)(F)F)c1	·	·	-8	1	·
CCN1C(=O)N(C)C(N(O)C(=O)NC)C1(C)C (stereo not drawn)	0	4	26*	-7	-6
CCCNC(=O)c1cc(C2CCCN(C(=O)C3CC3)C2)on1 (stereo not drawn)	-3	-2	6	-12	·
Cc1ccc(C)c(N2CCN(C(C(=O)NC3CCCC3)C(C)C)CC2)c1 (stereo not drawn)	·	1	-11	-15	·
CC(C)NC(=O)N(C)C[C@@H]1OCc2cn(nn2)CCCC(=O)N([C@@H](C)CO)C[C@H]1C	·	·	7	11	·
O=C(Nc1cccc(-c2csc(Nc3cccc(C(F)(F)F)c3)n2)c1)c1ccccc1	-13	-5	25*	8	18
Clc1cccc(CNc2nc(-c3cccnc3)nc3ccccc23)c1	-2	0	32*	1	27*
COc1ccc(OC)c(NC(=O)C2(C)CCN2Cc2ccccc2Cl)c1 (stereo not drawn)	-6	7	25*	-7	6
Cc1ccc(C(=O)Nc2ccc(S(=O)(=O)N3CCCC3)cc2)o1	-3	3	26*	-1	-1
Clc1cccc(Nc2nc(-c3ccncc3)nc3ccccc23)c1	-12	-1	39*	8	50*
O=C(NCc1ccccc1)[C@H]1CCCN1C(=O)[C@H]1CCCN1C(=O)c1ccc(F)cc1	·	·	-6	-15	·
CN(c1cccnc1)c1ccc(NC(=O)Cc2c[nH]c3ccccc23)cc1-c1ccc(C(C)(C)C)cc1	·	·	-3	-2	·
CCOC(=O)c1oc2ccccc2c1NC(=O)CCl	-6	6	-14	7	·
CCN1CCN(c2ccc(S(=O)(=O)N3CCOCC3)cc2NC(=O)/C=C/c2ccc([N+](=O)[O-])cc2)CC1	-22	-10	37*	13	37*
CCOc1ccc(NC(=S)N=Nc2c(O)[nH]c3ccccc23)cc1	40	-26	27*	16	16
COCCCNc1nc2ccccc2nc1NS(=O)(=O)c1ccc(C)cc1	6	34	7	-15	·
Cc1nc2ccccc2c(=O)n1/N=C/c1cc(Br)ccc1O	54*	17	0	7	·
O=C(NCc1csc(-c2cccs2)n1)Nc1cccc(Cl)c1	-4	-38	26*	2	6
SMILES	Cardio protect	Neddyl block	ARFGAP1 inh	ASAP1 inh	ARFGAP1 inh conf
CN1C(=O)[C@@]2(O[C@H]3[C@H]4C=C[C@@H]([C@H]5C(=O)N(Cc6ccccc6)C(=O)[C@@H]45)N3C3=C2C(=O)CC3)c2ccccc21	·	·	-8	2	·
Cc1cc(S(=O)(=O)Nc2cccnc2)c(C)s1	19	-5	25*	-8	8
Cc1cc(C)cc(NC(=O)CSc2cc(C(=O)c3nccn3C)c3ccccc3n2)c1	-10	-6	25*	-9	6
O=C(N[C@H](C(=O)N1CCC[C@H]1C(=O)NC1CCCC1)c1ccccc1)c1ccccc1	·	·	-8	-1	·
O=C1NC(=O)/C(=C\c2ccc(OCc3cccc([N+](=O)[O-])c3)cc2)N1	-3	2	49*	22	86*
CC(C)Cn1c(N)c(S(=O)(=O)c2cccs2)c2nc3ccccc3nc21	-2	·	27*	-10	-3
Cc1cc(C)c(NC(=O)CSc2nc3ccc(NC(=O)CSc4nnnn4Cc4ccccc4)cc3s2)c(C)c1	0	-53	25*	-10	5
Cn1cc(-c2csc(C(O)c3ccc(F)cc3)n2)cn1 (stereo not drawn)	-7	-4	12	-4	·
CN1CCN(c2ccc(Cl)cc2NC(=O)/C=C/c2ccc(F)cc2)CC1	1	5	25*	17	9
C[C@H]1[C@H](c2ccccc2)Oc2cccc(NCCc3ccccc3)c2S(=O)(=O)N1Cc1ccc(F)cc1	·	·	-1	4	·
O=C(CSc1nnc(SCc2cccc3ccccc23)s1)N/N=C/c1c[nH]c2ccccc12	-14	5	32*	-2	17
Cc1ccc(-n2nc3ccc(NC(=O)c4ccco4)cc3n2)cc1	-23	·	30*	-6	13
O=c1[nH]cnc2nn(-c3ccccc3)nc12	2	·	-3	1	·
O=C(COC(=O)c1ccccc1F)Nc1ccc(S(=O)(=O)N2CCOCC2)cc1	-2	5	27*	14	6
COc1ccc(/C=C/C(=O)NC2=NCCS2)cc1OC	1	·	0	14	·
COc1ccc2cc(C(=O)Nc3ccc(S(N)(=O)=O)cc3)sc(=O)c2c1OC	5	6	25*	18	21
N#CCC1(O)C(=O)Nc2ccccc21 (stereo not drawn)	·	·	-6	-8	·
CCCCS(=O)(=O)N1CCCc2nc(-c3ccc(Br)cc3)ccc21	·	·	3	-9	·
CCCCNC(=O)C1(C)CCCCCN1Cc1cc2ccccc2o1 (stereo not drawn)	3	1	-1	4	·
COc1ccc2oc(C(=O)OCC(=O)N3CC(C)OC(C)C3)c(C)c2c1 (stereo not drawn)	3	·	25*	11	13
C=CCc1ccc(O)c(-c2ccc(O)c(CC=C)c2)c1	-10	13	36*	14	11
Cc1c(-c2ccc(OCCN3CCOCC3)cc2)c(=O)oc2ccc3ccccc3c12	14	·	-4	-3	·
